Data on five molecules can be found in ChEMBL document CHEMBL1150796, “A novel fluorescence intensity screening assay identifies new low-molecular-weight inhibitors of the gp41 coiled-coil domain of human immunodeficiency virus type 1” (Antimicrob Agents Chemother, 2007).

By IC50 is commonly meant the concentration at which inhibition is half-maximal. The Ki is a dissociation constant, usually derived from enzyme kinetics or from competition with a known ligand. Higher therefore signals a looser hold on the target.

Square brackets hold non-standard residues; d marks the D form. Peptide text beside a SMILES is read from it. Aib = CC(C)(N)C(=O)O

Test [1] deals with Human immunodeficiency virus 1. The test is described as follows: Antiviral activity against HIV1 assessed as syncytium inhibition by cell-cell fusion assay. It is filed as functional, organism-based. The method, boiled down: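 HIV-1 fusion run as a cell-cell assay: HeLa effector cells with inducible gp160 expression were paired with CCR5-expressing reporter cells carrying Tat-responsive LTR-luciferase, with luciferase as the read-out. DMSO in culture was capped at 1%.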

Test [2] has as its system Human immunodeficiency virus 1. The test is described as follows: Antiviral activity against HIV1 assessed as inhibition of fusion of gp160 expressing human HeLa cells and CCR5-expressing Tat-long terminal repeat luciferase reporter cells. It is filed as functional, organism-based. The settings on record: Human immunodeficiency virus 1, HeLa. In outline: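 Cell-cell fusion run by a collaborating lab: HeLa effector cells with inducible gp160 expression were mixed with CCR5-expressing Tat-LTR-luciferase reporter cells, and syncytium formation was scored. DMSO in cell culture was capped at 1%.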

Test [3] is described as follows: Inhibition of HIV1 gp41 by metallopeptide-based fluorescence assay. Set-up: species or system Human immunodeficiency virus 1. The method, boiled down:
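HR1 coiled-coil metallopeptide receptor [Fe(II)(env2.0)3]2+ (7.2 μM final) was mixed with LY-labelled HR2 probe C18-Aib-LY (1 μM) and 20 μM inhibitor in 25 mM Tris, 25 mM sodium acetate pH 7.0, 0.01% Tween 20, 4% DMSO. Inhibitor displacement relieved quenching; fluorescence was read at ex 425/em 540 nm. Signal was taken as primary/control scan ratio and Ki derived from binding equations.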

A short description of test [4]: Inhibition of HIV1 gp41 by metallopeptide-based fluorescence assay using dose response study. Details: species or system Human immunodeficiency virus 1. In outline:
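Competitive dose-response with 7.2 μM Fe(II) HR1 metallopeptide receptor and 1 μM C18-Aib-LY probe across varying inhibitor concentrations. Buffer was pH 7.0 Tris/acetate with 0.01% Tween 20 and 4% DMSO; read at ex 425/em 540 nm, relative to free-probe maximum. Curves were fit to equations 5 and 8 for Ki; three independent experiments, mean ± SD.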

Test [5] deals with Human immunodeficiency virus 1. Put plainly: Antiviral activity against HIV1 assessed as six-helix bundle formation assay. It is filed as functional.

With `O=C(O[C@@H]1Cc2c(O)cc(O)cc2O[C@H]1c1cc(O)c(O)c(O)c1)c1cc(O)c(O)c(O)c1` (single isomer, unassigned) [GALLOCATECHIN GALLATE], in test [1], the IC50 was found to be 4.32 µM.

With `O=C(O)c1ccc(NC(=O)c2cccc(Cc3ccc(F)cc3)c2)c(Cc2cccc([N+](=O)[O-])c2)c1`, the IC50 in test [2] was found to be 8 µM. For the same molecule, the inhibition constant Ki in test [3] is 1.2 µM; in test [4] it was 1.34 µM.

Turning to `O=C(O[C@@H]1Cc2c(O)cc(O)cc2O[C@@H]1c1cc(O)c(O)c(O)c1)c1cc(O)c(O)c(O)c1` [EPIGALOCATECHIN GALLATE], the IC50 in test [5] stood at 19.9 µM.

On to `O=C(O)c1ccc(NC(=O)c2cccc(Cc3cccc4cccnc34)c2)c(Cc2cccc(F)c2)c1`, for which, in test [2], the half-maximal inhibitory concentration (IC50) was found to be 8 µM. For the same molecule, the inhibition constant Ki in test [3] was found to be 1.15 µM; in test [4], 1.51 µM.

For `CC[C@H](C)[C@H](NC(=O)[C@H](CC(C)C)NC(=O)[C@H](CO)NC(=O)[C@@H](NC(=O)[C@H](Cc1ccc(O)cc1)NC(=O)[C@H](CC(N)=O)NC(=O)C(C)(C)NC(=O)[C@@H](NC(=O)[C@H](CCC(=O)O)NC(=O)[C@H](CCCNC(=N)N)NC(=O)[C@H](CC(=O)O)NC(=O)[C@H](Cc1c[nH]c2ccccc12)NC(=O)[C@H](CCC(=O)O)NC(=O)C(C)(C)NC(=O)[C@H](Cc1c[nH]c2ccccc12)NC(=O)[C@@H](NC(=O)[C@H](CCSC)NC(C)=O)[C@@H](C)O)[C@@H](C)CC)[C@@H](C)O)C(=O)N[C@@H](CS)C(N)=O` (Ac-MTW[Aib]EWDREI[Aib]NYTSLIC-NH2), the Ki in test [3] amounted to 0.6 µM; in test [4] it was 0.8 µM.
